Test results from ChEMBL document CHEMBL1132304, “Characterization of "mini-nucleotides" as P2X receptor agonists in rat cardiomyocyte cultures. An integrated synthetic, biochemical, and theoretical study” (1999).
Calls of active or inactive are those of the source. No cut-off for these calls is given here.

Key:
Rattus norvegicus [1] = organism: Rattus norvegicus; assay: Inhibition of Ca++ elevation was determined in CPX treated cardiac cells in rat; No inhibition; type: functional, cell-based
Rattus norvegicus [2] = organism: Rattus norvegicus; assay: In vitro effect on intracellular ca++ elevation was determined in comparison to the ATP at 10 uM on rat cardiomyocytes; Ca++ elevation; type: functional
Procedure, shortened: (§1)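 Cultured neonatal rat cardiomyocytes (3-5 days in vitro) on coverglasses were loaded with indo-1, and [Ca²⁺]i was estimated by the 405/495 nm emission ratio method under UV epifluorescence. Ligand was added at 100 µM, with ATP 10 µM as reference. The read-out was [Ca²⁺]i elevation in nM above the 100 nM basal level, from 2-3 experiments.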

Rattus norvegicus [3] = organism: Rattus norvegicus; assay: Compound was evaluated 1 min after drug application on rat cardiomyocytes; type: functional; parameters: concentration or dose not given beside the values
Procedure, shortened: (§2)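 Neonatal rat cardiomyocyte cultures (3-5 days in vitro, spontaneously contracting monolayers on collagen/gelatin-coated coverglasses) exposed to ligand at 100 µM. Contraction rate was recorded by video motion detector under phase-contrast microscopy at 37 °C in 95% air/5% CO₂, 1 min after drug application. The read-out was % reduction of heart rate from representative experiments.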

Rattus norvegicus [4] = organism: Rattus norvegicus; assay: In vitro effect on intracellular ca++ elevation was determined in comparison to the ATP at 10 uM on rat cardiomyocytes; Ca++ elevation; Not active; type: functional; procedure, shortened: as §1
Rattus norvegicus [5] = organism: Rattus norvegicus; assay: Inhibition of Ca++ elevation was determined in PPADS treated cardiac cells in rat; Complete inhibition; type: functional, cell-based
Rattus norvegicus [6] = organism: Rattus norvegicus; assay: Inhibition of Ca++ elevation was determined in CPX treated cardiac cells in rat; Complete inhibition; type: functional, cell-based
Rattus norvegicus [7] = organism: Rattus norvegicus; assay: In vitro effect on intracellular ca++ elevation was determined in comparison to the ATP at 10 uM on rat cardiomyocytes; Not active; type: functional; procedure, shortened: as §1
Rattus norvegicus [8] = organism: Rattus norvegicus; assay: In vitro effect on intracellular ca++ elevation was determined in comparison to the ATP at 10 uM on rat cardiomyocytes; Ca++ elevation; Not avtive; type: functional; procedure, shortened: as §1
Rattus norvegicus [9] = organism: Rattus norvegicus; assay: Inhibition of Ca++ elevation was determined in CPX treated cardiac cells in rat; Complete inhibition; Complete inhibition; type: functional, cell-based
Rattus norvegicus [10] = organism: Rattus norvegicus; assay: Inhibition of Ca++ elevation was determined in PPADS treated cardiac cells in rat; type: functional
Procedure, shortened: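 Neonatal rat cardiomyocyte cultures. Cells were incubated 5 min with 100 µM PPADS (P2-R antagonist) before the agonist was added at 100 µM (ATP at 10 µM). Intracellular Ca²⁺ was measured by the indo-1 405/495 nm emission ratio (Grynkiewicz ratio method). Scored as complete inhibition (+), no inhibition (−), or partial.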

Rattus norvegicus [11] = organism: Rattus norvegicus; assay: In vitro effect on intracellular ca++ elevation in comparison to the ATP at 10 uM on rat cardiomyocytes.; type: functional; procedure, shortened: as §1
Rattus norvegicus [12] = organism: Rattus norvegicus; assay: Inhibition of Ca++ elevation was determined in PPADS treated cardiac cells in rat; No inhibition; type: functional, cell-based
Rattus norvegicus [13] = organism: Rattus norvegicus; assay: Compound was evaluated 1 min after drug application on rat cardiomyocytes; Not active; type: functional; procedure, shortened: as §2

SMILES	Ca2+ elevation (Rattus norvegicus [2])	Reduction of heart rate (Rattus norvegicus [3])	inhibition (Rattus norvegicus [5])	further results
Cn1c(=O)c2c(nc(Cl)n2CCOP(=O)(O)O)n(C)c1=O	49 nM	95%		inhibition (Rattus norvegicus [1]): inactive
Cn1c(=O)c2c(ncn2CCCOP(=O)(O)OP(=O)(O)OP(=O)(O)O)n(C)c1=O				Ca2+ elevation (Rattus norvegicus [4]): inactive
Cn1c(=O)c2c(ncn2CCOP(=O)(O)O)n(C)c1=O	80 nM	16%	Total inhibition	inhibition (Rattus norvegicus [6]): Total inhibition
Cn1c(=O)c2c(nc(Br)n2CCOP(=O)(O)O)n(C)c1=O	54 nM	17%		
Cn1c(=O)c2c(nc(Sc3ccccc3)n2CCOP(=O)(O)O)n(C)c1=O				Ca2+ elevation (Rattus norvegicus [7]): inactive
Cn1cnc2c1c(=O)n(CCCOP(=O)(O)O)c(=O)n2C				Ca2+ elevation (Rattus norvegicus [8]): inactive
Cn1cnc2c1c(=O)n(CCOP(=O)(O)O)c(=O)n2C.N.N	61 nM	10%	Total inhibition	inhibition (Rattus norvegicus [9]): Total inhibition
CCOc1nc2c(c(=O)n(C)c(=O)n2C)n1CCOP(=O)(O)O				Ca2+ elevation (Rattus norvegicus [7]): inactive
CCOc1nc2c(c(=O)n(C)c(=O)n2C)n1CCOP(=O)(O)OP(=O)(O)OP(=O)(O)O				Ca2+ elevation (Rattus norvegicus [8]): inactive
Cn1c(=O)c2c(ncn2CCCOP(=O)(O)O)n(C)c1=O				Ca2+ elevation (Rattus norvegicus [8]): inactive
Cn1c(=O)c2c(nc(Br)n2CCOP(=O)(O)OP(=O)(O)OP(=O)(O)O)n(C)c1=O	37 nM	32%		
Cn1cnc2c1c(=O)n(CCCOP(=O)(O)OP(=O)(O)OP(=O)(O)O)c(=O)n2C.N.N.N.N	60 nM			
Nc1ncnc2c1ncn2[C@@H]1O[C@H](COP(=O)(O)OP(=O)(O)OP(=O)(O)O)[C@@H](O)[C@H]1O [ADENOSINE TRIPHOSPHATE]				inhibition (Rattus norvegicus [1]): inactive; Inhibition (Rattus norvegicus [10]): 60%
Cn1c(Sc2ccccc2)nc2c1c(=O)n(CCOP(=O)(O)O)c(=O)n2C				Ca2+ elevation (Rattus norvegicus [7]): inactive
Cn1c(=O)c2c(nc(Sc3ccccc3)n2CCOP(=O)(O)OP(=O)(O)OP(=O)(O)O)n(C)c1=O				Ca2+ elevation (Rattus norvegicus [7]): inactive
Cn1c(=O)c2c(ncn2CCOP(=O)(O)OP(=O)(O)OP(=O)(O)O)n(C)c1=O		64%	Total inhibition	Ca2+ elevation (Rattus norvegicus [11]): 87 nM; inhibition (Rattus norvegicus [1]): inactive
Cn1cnc2c1c(=O)n(CCOP(=O)(O)OP(=O)(O)OP(=O)(O)O)c(=O)n2C.N.N.N.N	54 nM	3%		inhibition (Rattus norvegicus [12]): inactive; inhibition (Rattus norvegicus [6]): Total inhibition
Cn1c(Br)nc2c1c(=O)n(CCOP(=O)(O)O)c(=O)n2C	80 nM		Total inhibition	NA (Rattus norvegicus [13]): inactive; inhibition (Rattus norvegicus [1]): inactive
Cn1c(=O)c2c(nc(Cl)n2CCOP(=O)(O)OP(=O)(O)OP(=O)(O)O)n(C)c1=O	29 nM	28%	Total inhibition	inhibition (Rattus norvegicus [1]): inactive
Cn1c(Br)nc2c1c(=O)n(CCOP(=O)(O)OP(=O)(O)OP(=O)(O)O)c(=O)n2C	94 nM	50%	Total inhibition	
